Screening data deposited in PubChem by The Scripps Research Institute Molecular Screening Center.
OX1R antag-1 – blocks the human orexin 1 receptor; O43613; 0.43% of 330,000 active; inhibition, % at 5 µM; CHO/OX1R cells, Fluo-8 calcium fluorescence, orexin A;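 active = inhibition above its plate's threshold, mean inhibition of all tested compounds on the plate plus 3 SD, cut at about 37% in these data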
V1aR counter – V1a receptor agonism, counter-screen for OXTR agonists; P37288; CHO-V1R cells, Fluo-8 calcium fluorescence, agonist mode; 0% DMSO, 100% 3 nM vasopressin; activation, % at 3 µM; 0.25% of 320,000 active; AID 2797;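 active = activation above the mean activation of all tested compounds plus 3 SD, per screening run, cut at about 20% in these data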;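 also: signal is peak over basal fluorescence ratio across a 100 second FLIPR read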
Target sequence (P37288 whole entry, looked up): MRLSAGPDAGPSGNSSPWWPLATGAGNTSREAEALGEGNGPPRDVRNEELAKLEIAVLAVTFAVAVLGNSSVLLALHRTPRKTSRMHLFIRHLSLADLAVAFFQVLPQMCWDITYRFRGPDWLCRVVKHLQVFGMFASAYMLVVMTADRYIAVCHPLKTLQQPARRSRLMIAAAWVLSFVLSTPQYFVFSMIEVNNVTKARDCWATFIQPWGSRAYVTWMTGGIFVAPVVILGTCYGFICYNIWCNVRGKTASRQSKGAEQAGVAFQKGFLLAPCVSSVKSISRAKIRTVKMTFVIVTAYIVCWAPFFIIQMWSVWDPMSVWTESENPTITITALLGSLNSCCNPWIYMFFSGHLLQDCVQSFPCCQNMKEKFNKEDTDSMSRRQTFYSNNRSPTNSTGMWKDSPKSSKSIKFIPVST
OXTR ag – human OXTR agonism; P30559; activation, % at 3 µM; AID 2435; 0.32% of 320,000 active; CHO-OTR cells, Fluo-8 calcium fluorescence; normalized: DMSO 0%, oxytocin 100%;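 active = activation above the mean of all tested compounds plus 3 SD, cutoff set per screening run, cut at about 20% in these data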;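 also: peak over basal fluorescence ratio from a 100 s FLIPR kinetic read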
CHO parental Ca – counter-screen for OX1R antagonists: effect in parental CHO cells; 0.63% of 330,000 active; inhibition, % at 5.6 µM; AID 463079; parental CHO-K1, ATP-induced calcium, Fluo-8 fluorescence;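 active = inhibition above that plate's mean sample inhibition plus 3 SD, cut at about 26% in these data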
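Test system: untransfected parental CHO cell line; also added: ATP stimulus; dosing: 5.6 µM, single dose; signal: calcium-sensitive Fluo-8 fluorescence; measure: percent inhibition of ATP-evoked calcium rise, normalized to controls; benchmarks: low control ATP plus DMSO, high control DMSO only; replication: one well per compound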
OX1R antag-2 – blocks the human orexin 1 receptor; O43613; OX1R-expressing cells, FRET antagonist read-out; inhibition, % at 6.6 µM; 1.8% of 330,000 active; AID 485270; in the data active = inhibition mostly above about 38%, no sharp cut-off; inactive = mostly below about 40%
OXTR potentiate – human OXTR potentiation. 0.061% of 320,000 active. activation, % at 3 µM. AID 2445. CHO-OTR cells, Fluo-8 calcium fluorescence, potentiator mode; 0% = oxytocin EC15, 100% = EC100;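 active = activation above that plate's cutoff, the mean activation of tested compounds plus 3 SD, cut at about 6.6% in these data, passing the limit was not always enough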
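System: human OTR in CHO cells; Also added: sub-maximal oxytocin, roughly EC15; Timing: compound 6 min at room temperature before oxytocin, 100 s read; Technique: Fluo-8 intracellular calcium fluorescence, ex 470-495, em 515-575 nm; Controls: oxytocin EC15 low and EC100 high; Replication: singlicate.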
Large screens that a line does not name were inactive. Sampled rows, rich in hits. Any-hit rate of the full collection: about 2.7%.

N#Cc1cc2nc(O)c(O)nc2cc1[N+](=O)[O-]	OX1R antag-2 76
CCC(C(=O)NCCC(C)C)n1ccc2cc(S(=O)(=O)N3CCCCC3)ccc21 (stereo unspecified)	CHO parental Ca 53
COc1ccc(CCn2c(=N)c(C(=O)NCCN3CCOCC3)cc3c(=O)n4cccc(C)c4nc32)cc1OC	none
CCc1nnc(NS(=O)(=O)c2ccc(NC(=S)NC(=O)/C=C/c3ccc(C(C)C)cc3)cc2)s1	CHO parental Ca 44
CC1CCC2(CC1)NC(=O)N(CC(=O)N1CCN(S(=O)(=O)c3ccccc3)CC1)C2=O (stereo unspecified)	none
O=C(/C=C/c1cccc([N+](=O)[O-])c1)Nc1cccc(NC(=O)c2cccs2)c1	OX1R antag-2 70.4
O=C(CSC(=S)N1CCOCC1)c1cc2ccccc2oc1=O	none
COc1ccc(OC)c(/C=C/c2c([N+](=O)[O-])c(=O)n(C)c(=O)n2C)c1	none
COc1cc(/C=C/C(=O)OCC(=O)NNC(=O)c2cc(Cl)ccc2OC)ccc1O	none
O=C(C[C@H]1C/C=C\CC[C@H](Cc2ccc(F)cc2)C(=O)O[C@@H](c2ccccc2)CNC1=O)N[C@H](CO)Cc1ccccc1	V1aR counter 51.9, OXTR ag 33.3
COc1ccc(NC(=O)Nc2cccc(C(F)(F)F)c2)cn1	OX1R antag-1 47, CHO parental Ca 41
CCCN(CCC)CCNC(=O)C1CCN(S(=O)(=O)c2cccc3nsnc23)CC1	OX1R antag-2 43
COc1ccc(OCCC(=O)OCC(=O)NCc2ccccc2OC)cc1	none
CC(C)COC(=O)NCCCOC(=O)Nc1ccccc1	none
CCO/C(C)=N/n1c2nc3ccccc3nc2c2c(=O)n(CC(C)C)c(C)nc21	OX1R antag-2 73
CN(C)S(=O)(=O)c1ccc(-c2csc(N/N=C/c3ccc(O)cc3)n2)cc1	none
Clc1ccc(-c2nnnn2-c2ccc(Cl)cc2)cc1	none
O=C(NCCCN1CCOCC1)C(=O)N/N=C/c1cccc2ccccc12	OX1R antag-2 49
O=C(Nc1nc2ccccc2s1)c1cc(-c2ccccc2)nn1-c1ccccc1	CHO parental Ca 42
Cc1cc(-c2ccc(C(C)C)c(S(=O)(=O)N3CC(=O)Nc4ccccc43)c2)on1	OX1R antag-2 39
O=C(CSc1ccc2ccccc2c1)NC1CCCc2ccccc21 (stereo unspecified)	OX1R antag-2 71
Nn1cnnc1N/N=C/c1ccc(F)cc1	OX1R antag-2 65.1
CCn1ccnc1CNC(=O)c1ccc(OC2CCN(C(=O)COC)CC2)cc1	none
CCCn1c(N)c(N(CCOC)C(=O)c2ccc(-c3ccc(Cl)cc3)o2)c(=O)[nH]c1=O	none
NC(=O)c1cc2ccccc2o/c1=N\NC(=O)c1ccncc1	OX1R antag-2 69
COc1cc(OC)c(-c2c3cc(O)c(=O)cc-3oc3cc(O)c(O)cc23)cc1OC	OX1R antag-1 105, V1aR counter 389, OXTR ag 390, CHO parental Ca 74
Cc1ccc(NC2=C(NCCO)C(=O)c3ccccc3C2=O)cc1	OX1R antag-2 56.3
CCOC(=O)c1c(C)nc(C)c(C(=O)OCC)c1-c1ccccc1	none
Cc1ccc(C(=O)NCC(=O)NCC(=O)OCc2ccc(Oc3ccc([N+](=O)[O-])cc3)cc2)cc1	OX1R antag-1 59, CHO parental Ca 46
O=S1(=O)CCS(=O)(=O)C1c1ccccc1	none
COc1ccc([N+](=O)[O-])c(S(=O)(=O)c2ccccc2)n1	none
N#Cc1cccnc1N1CCN(C(=O)c2cccc3c2C(=O)c2ccc(Cl)cc2S3(=O)=O)CC1	OX1R antag-2 33.6
O=C(NCc1ccncc1)C(=O)N/N=C/c1ccc(OCc2ccccc2)cc1	none
CCOC(=O)c1[nH]c2ccccc2c1N=CN(C)C	none
C[C@@H]1NC(=O)[C@H](CCC(N)=O)NC(=O)c2cc([N+](=O)[O-])cc(I)c2NCCC[C@@H](C(N)=O)NC1=O	OX1R antag-2 60.9
NC(=O)Cc1ccc(C(=O)CSc2nnc(-c3ccncc3)n2C2CC2)s1	none
CCn1c(/C=C/c2c(C)n(CC)c3ccccc23)nc2ccccc2c1=O	none
